Laboratory results reported in ChEMBL document CHEMBL4145606, “Microcystins Containing Doubly Homologated Tyrosine Residues from a Microcystis aeruginosa Bloom: Structures and Cytotoxicity” (J Nat Prod, 2018).
Starred links: 1 amine or outer side, 2 acyl side, 3 side chain; linkers in the order of their positions; H or OH if unused. Positions of bridges follow the written chain, without caps; N, C: chain ends. Non-standard residues stand in square brackets, D forms with d. Residues, ends and D or L forms follow the SMILES beside them. Adda = CO[C@@H](Cc1ccccc1)[C@@H](C)/C=C(C)/C=C/[C@H](N[*:1])[C@H](C)C(=O)[*:2]; dAsp(3S-Me) = C[C@H](C(=O)[*:3])[C@@H](N[*:1])C(=O)[*:2]; d(γGlu) = O=C(O)[C@@H](CCC(=O)[*:2])N[*:1]; NMeDha = C=C(NC)C(=O)O

Columns and labels:
[1] = test system: HCT-116; assay: Cytotoxicity against human HCT116 cells assessed as reduction in cell viability after 72 hrs by MTT assay; type: functional, cell-based
Method in brief: (§1)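 Cells seeded in 96-well plates and incubated overnight at 37 °C. Treated with a range of concentrations (∼35 to 0.1 μM) for ∼72 h at 37 °C. Viability read by MTT assay. EC50 estimated from the dose-response curves.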

[2] = test system: A549; assay: Cytotoxicity against human A549 cells assessed as reduction in cell viability after 72 hrs by MTT assay; type: functional, cell-based; method in brief: as §1

| SMILES | EC50 [1] [µM] | EC50 [2] [µM] | Activity [1] | Activity [2] |
| --- | --- | --- | --- | --- |
| C=C1C(=O)N[C@H](C)C(=O)N[C@@H](CC(C)C)C(=O)N[C@@H](C(=O)O)[C@H](C)C(=O)N[C@@H](CCCNC(=N)N)C(=O)N[C@@H](/C=C/C(C)=C/[C@H](C)[C@H](Cc2ccccc2)OC)[C@H](C)C(=O)N[C@@H](C(=O)O)CCC(=O)N1C [MICROCYSTIN-LR] (R[Adda][d(γGlu)][NMeDha][dA]L[dAsp(3S-Me)]-OH; lactam N-7) | 35 | > 35 |  |  |
| C=C1C(=O)N[C@H](C)C(=O)N[C@@H](CCCc2ccc(O)cc2)C(=O)N[C@@H](C(=O)O)[C@H](C)C(=O)N[C@@H](CCCNC(=N)N)C(=O)N[C@@H](/C=C/C(C)=C/[C@H](C)[C@H](Cc2ccccc2)OC)[C@H](C)C(=O)N[C@@H](C(=O)O)CCC(=O)N1C | > 35 | 18 |  |  |
| C=C1C(=O)N[C@H](CC(C)C)C(=O)N[C@@H](CC(C)C)C(=O)N[C@@H](C(=O)O)[C@H](C)C(=O)N[C@@H](Cc2ccc(O)cc2)C(=O)N[C@@H](/C=C/C(C)=C/[C@H](C)[C@H](Cc2ccccc2)OC)[C@H](C)C(=O)N[C@@H](C(=O)O)CCC(=O)N1C (Y[Adda][d(γGlu)][NMeDha][dL]L[dAsp(3S-Me)]-OH; lactam N-7) | 11 | 1.3 | Dose-dependent effect | Dose-dependent effect |
| C=C1C(=O)N[C@H](C)C(=O)N[C@@H](CCc2ccc(O)cc2)C(=O)N[C@@H](C(=O)O)[C@H](C)C(=O)N[C@@H](CCCc2ccc(O)cc2)C(=O)N[C@@H](/C=C/C(C)=C/[C@H](C)[C@H](Cc2ccccc2)OC)[C@H](C)C(=O)N[C@@H](C(=O)O)CCC(=O)N1C | 3.3 | 0.36 | Dose-dependent effect | Dose-dependent effect |
